In the library only some 2.3% were active in any assay of this set; here they are far more common.
SR-BI DiI-HDL act: activators of SR-BI mediated HDL lipid uptake | CHO ldlA[mSR-BI] cells, DiI-HDL uptake fluorescence, 3 h; 100 = double the neutral-control signal | activation, % at 12.5 µM | actives 0.096% (n = 320,000);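 active = mean replicate activation of at least 60% and every replicate at or above 60%; inconclusive = mean or all-replicate condition met, but not both; inactive = mean below 60% and not all replicates reaching 60%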;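 also: 0% = median plate neutral-control signal and 100% = twice that signal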
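material = CHO ldlA[mSR-BI] cells | medium = Ham's F12 with 0.5% BSA, HEPES 25 mM, pH 7.4 | reagent = fluorescent DiI-HDL, 10 µg/mL final | compound dosing = single-point compound dose | incubation = 3 h, 37 °C | measured by = bottom-read fluorescence, 550/595 nm | measure = HDL uptake via cellular fluorescence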
SR-BI DiI inh: blocks mouse SR-BI lipid uptake from DiI-HDL; Q61009; ldlA[mSR-BI] CHO cells, DiI-HDL uptake fluorescence, 3 h; inhibition, % at 12.5 µM; actives 0.96% (n = 320,000); AID 488896;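 active = mean replicate inhibition of at least 70% and a set share of replicates each scoring 70 or more; inconclusive = meets just one of the two criteria; inactive = fails both criteria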;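 also: 0% = median of neutral control wells and 100% = median of positive control wells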
Target sequence (Q61009 whole entry, looked up): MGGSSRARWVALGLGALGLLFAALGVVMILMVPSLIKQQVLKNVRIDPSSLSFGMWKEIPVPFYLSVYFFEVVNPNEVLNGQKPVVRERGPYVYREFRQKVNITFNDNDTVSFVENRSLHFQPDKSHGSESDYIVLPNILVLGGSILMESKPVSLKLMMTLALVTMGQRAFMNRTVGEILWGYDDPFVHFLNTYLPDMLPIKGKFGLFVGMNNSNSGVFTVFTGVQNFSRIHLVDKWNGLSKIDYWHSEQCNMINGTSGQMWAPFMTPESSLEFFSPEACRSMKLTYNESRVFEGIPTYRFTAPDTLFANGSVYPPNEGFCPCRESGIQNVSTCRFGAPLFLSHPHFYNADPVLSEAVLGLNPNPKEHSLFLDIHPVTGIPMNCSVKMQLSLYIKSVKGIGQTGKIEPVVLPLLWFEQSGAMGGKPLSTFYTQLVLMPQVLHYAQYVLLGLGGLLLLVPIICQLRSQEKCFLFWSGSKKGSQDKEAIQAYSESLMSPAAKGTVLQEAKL
CAL PDZ FP-1: blocks peptide binding to the human CAL PDZ domain | inhibition, % at 24.9 µM | actives 0.92% (n = 300,000) | purified CAL PDZ, TMR-peptide fluorescence polarization, 1 h | Q9HD26 | AID 602252;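 active = mean inhibition of at least 30% with at least half of replicates also reaching 30%; inconclusive = no clear call, values can overlap the other calls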;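 also: 0% = DMSO neutral control and 100% = excess unlabeled competitor peptide PRC23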
ATG4B inhibitor: blocks human ATG4B protease cleavage of LC3 substrate; Q9Y4P1; ATG4B cleavage of LC3-PLA2, NBD-HPC fluorescence, 1 h; inhibition, % at 8.33 µM; actives 0.51% (n = 340,000); in the data active = inhibition above about 40%
CAL PDZ FP-2: human CAL PDZ-peptide interaction inhibition | Q9HD26 | purified CAL PDZ, TMR-peptide fluorescence polarization, 1 h | inhibition, % at 20 µM | actives 0.02% (n = 330,000) | AID 504414;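 active = highest replicate inhibition of at least 40%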;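 also: plate controls were DMSO neutral control wells for no effect and unlabeled competitor peptide control wells for full effect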
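System: tagged CAL PDZ domain. Schedule: 1 h room-temperature incubation prior to read. Signal: fluorescence polarization (mP). Measure: percent inhibition from loss of millipolarization.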
DiI quencher: DiI fluorescence quenching in cell-free counter-screen | shares compounds with SR-BI DiI inh | cell-free DiI-HDL fluorescence quenching, 30 min | AC50, µM (series often up to 35 µM), inactives show top-dose activity change, negative = quenching | actives 20% (n = 470) | AID 540326;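 active = quenching, a falling signal, with AC50 below a set limit tied to the top valid dose, actives reach about 32 µM in these data; inconclusive = no clear call, values can overlap the other calls; inactive = rising signal, and the rest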
The depositor's hits bear a star.

CCNc1ccc(C(=O)OCC)cc1NC(=O)c1cccc(S(=O)(=O)N(C)c2ccccc2)c1 was read as SR-BI DiI-HDL act -57, SR-BI DiI inh 57, CAL PDZ FP-1 0, ATG4B inhibitor -7 and CAL PDZ FP-2 -1.
For O=C(Nc1cccc(C(=O)NC2CCCCC2)c1)c1ccccc1 the results were SR-BI DiI-HDL act -36, SR-BI DiI inh 36, CAL PDZ FP-1 -2, ATG4B inhibitor -2 and CAL PDZ FP-2 -1.
For Cc1c(C(=O)Nc2ccc(Cl)cc2)c2ccccn2c1CCc1ccncc1 the results were SR-BI DiI-HDL act -97, SR-BI DiI inh 97*, CAL PDZ FP-1 4, ATG4B inhibitor -15, CAL PDZ FP-2 0 and DiI quencher 32µM*.
CN(C(=O)c1ccc2c(c1)CCN2S(C)(=O)=O)c1ccccc1 was read as SR-BI DiI-HDL act -20, SR-BI DiI inh 20, CAL PDZ FP-1 2, ATG4B inhibitor -5, CAL PDZ FP-2 -1 and DiI quencher -2%.
O=C(CN1C(=O)C(=O)N(C2CCCC2)C1=O)Nc1ccc(OC(F)F)cc1 was read as SR-BI DiI-HDL act 10, SR-BI DiI inh -10, CAL PDZ FP-1 -4, ATG4B inhibitor -3 and CAL PDZ FP-2 0.
`O=C(c1cn(-c2ccccc2)nc1-c1cccc([N+](=O)[O-])c1)N1CCCCC1` gave SR-BI DiI-HDL act -73, SR-BI DiI inh 73*, CAL PDZ FP-1 -4, ATG4B inhibitor -8, CAL PDZ FP-2 0 and DiI quencher -19%.
For CC(C)(C)[C@H]1COC(=O)[C@H](NC(=O)OCC2c3ccccc3-c3ccccc32)C/C=C\C[C@@H](CC(=O)N[C@H](CO)Cc2ccccc2)C(=O)N1 the results were SR-BI DiI-HDL act -27, SR-BI DiI inh 27, CAL PDZ FP-1 -3, ATG4B inhibitor -7 and CAL PDZ FP-2 -1.
For O=C(OCCNc1ncc(C(F)(F)F)cc1Cl)c1ccc(S(=O)(=O)N2CCOCC2)cc1 the results were SR-BI DiI-HDL act -81, SR-BI DiI inh 81*, CAL PDZ FP-1 -4, ATG4B inhibitor -33, CAL PDZ FP-2 -1 and DiI quencher 1%.
`CCC(=O)NCc1csc(-c2cccs2)n1` gave SR-BI DiI-HDL act 12, SR-BI DiI inh -12, CAL PDZ FP-1 -5, ATG4B inhibitor -2 and CAL PDZ FP-2 -1.
Screening Cc1csc(=O)n1CCC(=O)OC(C)C(=O)Nc1ccc(N2CCOCC2)cc1 (configuration not stated) returned SR-BI DiI-HDL act 7, SR-BI DiI inh -7, CAL PDZ FP-1 6, ATG4B inhibitor -7 and CAL PDZ FP-2 0.
For CC(C)C(=O)Nc1sc2c(c1-c1nc3ccccc3[nH]1)CCCC2 the results were SR-BI DiI-HDL act -101, SR-BI DiI inh 101*, CAL PDZ FP-1 2, ATG4B inhibitor 0, CAL PDZ FP-2 0 and DiI quencher 21µM*.
For CC(C)c1nc(SCC(=O)Nc2c[nH]c(=O)[nH]c2=O)c2cnn(-c3ccccc3)c2n1 the results were SR-BI DiI-HDL act -23, SR-BI DiI inh 23, ATG4B inhibitor -1 and CAL PDZ FP-2 -1.
c1ccc2scnc2c1 was read as SR-BI DiI-HDL act 2, SR-BI DiI inh -2, CAL PDZ FP-1 0, ATG4B inhibitor 2 and CAL PDZ FP-2 -1.
Screening COc1ccc(N2CCN(C(=O)c3cc(=O)[nH]c4ccccc34)CC2)cc1 returned SR-BI DiI-HDL act -52, SR-BI DiI inh 52, CAL PDZ FP-1 -2, ATG4B inhibitor -7, CAL PDZ FP-2 0 and DiI quencher -7%.
For CCOCCOC(=O)c1[nH]c2c(c1C)C(=O)CC(c1cccs1)C2 (configuration not stated) the results were SR-BI DiI-HDL act -75, SR-BI DiI inh 75*, CAL PDZ FP-1 -3, ATG4B inhibitor -4, CAL PDZ FP-2 -2 and DiI quencher -1%.
`CSc1nc(=S)c2[nH]c(=S)[nH]c2[nH]1` gave SR-BI DiI-HDL act -9, SR-BI DiI inh 9, CAL PDZ FP-1 -5, ATG4B inhibitor -2 and CAL PDZ FP-2 0.
`O=C(CCN1C(=O)/C(=C/c2ccccc2F)SC1=S)Nc1cccnc1` gave SR-BI DiI-HDL act -8, SR-BI DiI inh 8, CAL PDZ FP-1 -4, ATG4B inhibitor 0 and CAL PDZ FP-2 0.
For CCOc1ccc(S(=O)(=O)N2CCCCC2)cc1NC(=O)CC1OC(=O)c2ccccc21 (configuration not stated) the results were SR-BI DiI-HDL act -4, SR-BI DiI inh 4, CAL PDZ FP-1 -4, ATG4B inhibitor 10 and CAL PDZ FP-2 -2.
Screening COc1ccc(-n2nc(C(=O)NCC(=O)NCCCN3CC(C)CC(C)C3)c3ccccc3c2=O)cc1 (configuration not stated) returned CAL PDZ FP-1 9, ATG4B inhibitor -3 and CAL PDZ FP-2 -1.
COc1ccc(N(CC(=O)NC2CCCC2)C(=O)Cn2nnc(-c3ccc(OC)c(OC)c3)n2)cc1 was read as SR-BI DiI-HDL act -80, SR-BI DiI inh 80*, CAL PDZ FP-1 2, ATG4B inhibitor -2, CAL PDZ FP-2 -1 and DiI quencher -4%.
For COc1ccccc1C1CC(=O)Oc2c(C(C)C)ccc(C)c21 (configuration not stated) the results were SR-BI DiI-HDL act -23, SR-BI DiI inh 23, CAL PDZ FP-1 -5, ATG4B inhibitor 2 and CAL PDZ FP-2 -1.
Screening CC(=O)Nc1cc(C(=O)NCCN2CCN(Cc3ccccc3)CC2)ccc1Sc1ccc(C)cc1 returned SR-BI DiI-HDL act 10, SR-BI DiI inh -10, CAL PDZ FP-1 1, ATG4B inhibitor -18 and CAL PDZ FP-2 -1.
Screening Cc1ccc(N(Cc2ccccc2)C(=O)CN2C(=O)NC3(CCCC3)C2=O)cc1 returned SR-BI DiI-HDL act -9, SR-BI DiI inh 9, CAL PDZ FP-1 1, ATG4B inhibitor -2 and CAL PDZ FP-2 -2.
For COc1cc(OC)cc(-c2c(-c3ccc(F)cc3)c3cc(-c4cnc(OC)nc4)ccc3n2C)c1 the results were SR-BI DiI-HDL act -18, SR-BI DiI inh 18, CAL PDZ FP-1 2, ATG4B inhibitor 3 and CAL PDZ FP-2 1.
Screening CCOC(=O)c1[nH]c2c(c1C)C(=O)CC(c1ccc(F)cc1)C2 (configuration not stated) returned SR-BI DiI-HDL act -72, SR-BI DiI inh inconclusive, ATG4B inhibitor 8, CAL PDZ FP-2 0 and DiI quencher -3%.
For Clc1ccc(-c2cc(-c3nnc4n3CCCCC4)c3ccccc3n2)cc1 the results were SR-BI DiI-HDL act -83, SR-BI DiI inh 83*, CAL PDZ FP-1 -6, ATG4B inhibitor 36, CAL PDZ FP-2 -2 and DiI quencher 1%.
